# Screening data deposited in PubChem BioAssay by several laboratories.
# ATG4B inhibitor = ATG4B protease inhibitors, primary screen, biochemical, fluorescence, uHTS | Cysteine protease ATG4B (Homo sapiens), Q9Y4P1 | ATG4B cleavage of LC3-PLA2, NBD-HPC fluorescence, 1 h | inhibition, % at 8.33 µM | 0.51% of 340,000 active; in the data active = inhibition above about 40%
# Myeloid diff MLP = induction of myeloid progenitor differentiation, primary screen, cell-based, flow cytometry, MLPCN library. 1% of 360,000 active. ER-HoxA9 myeloid progenitors, lysozyme-GFP differentiation. calls only at 10 µM;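 active = normalized GFP-positive differentiation at or above the plate's own cutoff, the solvent-only control mean plus 3 SD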;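 note: cells exposed to compound for four days before flow analysis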
# NRP1-CendR mod = modulators of CendR peptide binding to NRP-1, primary screen, biochemical, fluorescence polarization, uHTS; FAM-RPARPAR peptide binding to NRP-1; 0.85% of 360,000 active; inhibition, % at 25 µM;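 active = inhibition or corrected inhibition above about 18%, plus a signal ratio from 0.5 to 1.5, limit read from the data, passing the limit was not always enough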
# ABCB6 inh 2 = ABCB6 transporter inhibitors, primary screen, K562-ABCB6 cells, flow cytometry, MLPCN library. fluorescence ratio to DMSO, % at 10 µM. AID 602162, 2011. 0.19% of 360,000 active. K562-ABCB6 porphyrin accumulation, 1 h; hits give low values. ATP-binding cassette sub-family B member 6 (Homo sapiens), Q9NP58;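 active = fluorescence ratio to DMSO below 75%, the collection mean minus 3 SD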;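 note: signal is porphyrin accumulated inside mitochondria; 100% equals median channel fluorescence of DMSO control wells; lower ratio means ABCB6 inhibition with less porphyrin fluorescence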
# Target sequence (Q9NP58 whole entry, looked up): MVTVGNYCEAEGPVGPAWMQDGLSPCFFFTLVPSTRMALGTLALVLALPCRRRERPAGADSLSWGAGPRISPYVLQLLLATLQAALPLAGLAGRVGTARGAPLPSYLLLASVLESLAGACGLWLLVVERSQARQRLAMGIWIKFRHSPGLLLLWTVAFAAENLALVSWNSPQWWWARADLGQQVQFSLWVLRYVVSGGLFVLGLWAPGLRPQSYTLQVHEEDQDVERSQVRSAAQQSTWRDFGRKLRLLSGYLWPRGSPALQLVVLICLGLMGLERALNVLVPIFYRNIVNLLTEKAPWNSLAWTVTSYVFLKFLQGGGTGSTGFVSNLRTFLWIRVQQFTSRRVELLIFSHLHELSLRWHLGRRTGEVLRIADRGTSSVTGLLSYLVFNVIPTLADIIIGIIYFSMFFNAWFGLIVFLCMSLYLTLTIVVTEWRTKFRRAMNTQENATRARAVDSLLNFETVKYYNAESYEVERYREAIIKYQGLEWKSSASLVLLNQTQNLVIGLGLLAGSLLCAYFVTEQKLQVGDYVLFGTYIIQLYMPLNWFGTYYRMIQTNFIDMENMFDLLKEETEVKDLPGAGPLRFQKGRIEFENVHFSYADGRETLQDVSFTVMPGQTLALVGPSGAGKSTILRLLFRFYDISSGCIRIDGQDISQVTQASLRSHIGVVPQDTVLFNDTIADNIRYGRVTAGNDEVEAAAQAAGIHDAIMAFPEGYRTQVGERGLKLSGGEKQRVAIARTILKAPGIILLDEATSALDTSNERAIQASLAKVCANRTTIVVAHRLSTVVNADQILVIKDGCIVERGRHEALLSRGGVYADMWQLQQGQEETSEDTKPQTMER
# Arrestin-AP2 inh = inhibitors of beta-arrestin/AP2 binding, primary screen, biochemical, GPCR trafficking, flow cytometry. inhibition, % at 10 µM. AID 504490, 2011. 0.31% of 340,000 active. FITC-arrestin peptide / GST-AP2 beads; AP2 beta2 appendage carries R879A mutation;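 active = inhibition above a set limit, near 3 SD of compounds lacking own fluorescence, cut at about 54% in these data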;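 note: plate controls were DMSO wells for no effect and 5 µM unlabelled arrestin peptide for full effect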
#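 System: GST-AP2 R879A glutathione beads. Medium: PBS with 0.05% Tween 20 and 0.1% BSA. Also added: FITC-arrestin peptide, 50 nM. Incubation: 12 min plus 1 h, RT. Measured by: high-throughput flow cytometry of beads, ex 488, em 535 nm. Evaluation: percent drop in bead-associated FITC signal.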
# Exocytosis inh = LAMP-1 surface exposure blockers, TALL-104 cells – cell-based, flow cytometry, MLPCN library, primary screen; 0.66% of 360,000 active; TALL-104 LAMP-1 surface exposure; cells stimulated with thapsigargin and PMA; inhibition, % at 10 µM;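 active = inhibition above about 55%, limit read from the data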
# Active calls of the source: *; i = inactive; . = no result shown; + = active, no number. The list is not random: actives were taken first. Their share in the collection is about 3.3%.
SMILES,ATG4B inhibitor,Myeloid diff MLP,NRP1-CendR mod,ABCB6 inh 2,Arrestin-AP2 inh,Exocytosis inh
CCOc1ccc(CN2CCN(Cc3[nH]c4ccccc4c3C)CC2CCO)cc1 (stereo unspecified),-6.8,i,38.3*,101.0,1.3,-2.9
CCOC(=O)c1c(-c2ccccc2)oc2ccc(OC(C)C(=O)O)cc12 (stereo unspecified),28.9,i,-12.3,95.0,-9.1,-4.9
O=C(COC(=O)c1ccc([N+](=O)[O-])s1)NCc1ccccc1,6.8,i,-9.2,120.0,2.2,-2.3
CCOC(=O)C1=C(c2ccccc2)N(C)C(=O)NC1c1ccc(OC(F)F)c(OC)c1 (stereo unspecified),6.3,+,-0.6,100.0,3.7,2.4
CC(C)[C@H](NC(=O)C1(c2ccccc2)CCN(C(=O)OC(C)(C)C)CC1)C(=O)O,3.4,+,5.7,105.0,8.4,2.1
C=CCSC1=N/C(=C\c2ccc(C(=O)O)cc2)C(=O)S1,11.6,i,18.5,102.0,-7.2,-1.2
Cc1ccc(S(=O)(=O)N2[C@@H](c3ccc(Cl)cc3)C(C(=O)OC(C)(C)C)=CC[C@H]2c2ccc(Cl)c(Cl)c2)cc1,.,i,29.8*,97.0,.,-4.0
CN(C)c1c([N+](=O)[O-])cc(N2C(=O)C=CC2=O)cc1[N+](=O)[O-],1.1,i,4.7,96.0,19.9,9.1
CC(C)(C)OC(=O)NCc1ccc(CNC(=O)c2nc[nH]c2C(=O)N2CCN(C(=O)OC(C)(C)C)CC2)cc1,-18.1,i,26.6*,93.0,3.5,-7.6
O=C1C2CCCN2C(c2ccccc2)N1c1ccc(Cl)cc1 (stereo unspecified),-19.0,+,9.4,95.0,-12.2,2.6
CC1(C)CC[C@]2(C(=O)O[C@@H]3O[C@H](CO)[C@@H](O)[C@H](O)[C@H]3O)CC[C@]3(C)C(=CCC4[C@@]5(C)CC[C@H](O[C@@H]6O[C@H](C(=O)O)[C@@H](O[C@H]7OC[C@@H](O)[C@@H](O)[C@@H]7O)[C@H](O)[C@H]6O)C(C)(C)C5CC[C@]43C)[C@@H]2C1 (stereo partly specified),-7.1,i,-16.5,98.0,-0.5,55.8*
CCOC(=O)c1c(Cc2ccccc2)c[nH]c1C,-2.6,i,-7.2,104.0,12.7,-0.1
COC(=O)Cn1c(CN2CCN(C(=O)c3ccco3)CC2)nc2c1c(=O)n(C)c(=O)n2C,-8.3,i,8.3,95.0,20.1,-8.2
Brc1ccc(N/N=C(/N=Nc2nn[nH]n2)c2ccccc2)cc1,37.3,i,41.7*,97.0,11.8,1.5
Cc1ccc(CN2CC(C(=O)N3CCN(c4ccccc4Cl)CC3)CC2=O)cc1 (stereo unspecified),5.0,i,15.3,95.0,1.8,2.4
C[C@H]1O[C@H](O[C@H]2[C@H](O[C@@H]3CC[C@@]4(C)C(CC[C@]5(C)C4CC=C4[C@@H]6CC(C)(C)CC[C@]6(C(=O)O[C@@H]6O[C@H](CO)[C@@H](O)[C@H](O)[C@H]6O)CC[C@]45C)C3(C)C)O[C@H](C(=O)O)[C@@H](O)[C@@H]2O)[C@@H](O)[C@@H](O)[C@@H]1O (stereo partly specified),-10.8,i,-11.2,101.0,-7.2,-7.3
O=C(Nc1oc2ccccc2c(=O)c1-c1ccccc1)c1ccco1,.,i,-13.8,99.0,.,-9.5
CCNc1nc(NCC)n2c(SCC(=O)Nc3cccc(F)c3)nnc2n1,2.1,i,-5.1,100.0,-10.1,6.2
O=C(c1cccs1)N1CCN(C2CCCCC2)CC1,-0.7,i,14.4,92.0,-3.2,-0.9
O=C1CSC(=S)N1/N=C/c1ccc(O)c(O)c1O,6.5,i,-42.2,99.0,56.8*,2.5
CCSc1nnc(NC(=O)CSc2nc3c(c(=O)n2CCOC)SC(C)C3)s1 (stereo unspecified),-7.7,i,-10.7,102.0,1.0,3.6
Nc1nc(SCC(=O)Nc2cccnc2Cl)n[nH]1,0.7,i,1.9,96.0,17.6,-0.7
O=C1CCN(CCc2ccccc2)CCN1[C@H](COc1ccccc1)c1ccccc1,-5.0,i,1.9,89.0,-2.4,-1.4
CCCN(CC(=O)Nc1ccccc1C)C(=O)C1CCCN(C(=O)c2ccc(Cl)cc2)C1 (stereo unspecified),-8.9,+,18.9*,92.0,-12.9,-1.9
